{
  "source": "ChEMBL document CHEMBL4270555",
  "about": "“Synthesis and biological evaluation of magnolol derivatives as melatonergic receptor agonists with potential use in depression” (Eur J Med Chem, 2018)",
  "key": {"[1]": {"target": "Melatonin receptor type 1A (Homo sapiens, UniProt P48039)", "sequence (P48039 whole entry)": "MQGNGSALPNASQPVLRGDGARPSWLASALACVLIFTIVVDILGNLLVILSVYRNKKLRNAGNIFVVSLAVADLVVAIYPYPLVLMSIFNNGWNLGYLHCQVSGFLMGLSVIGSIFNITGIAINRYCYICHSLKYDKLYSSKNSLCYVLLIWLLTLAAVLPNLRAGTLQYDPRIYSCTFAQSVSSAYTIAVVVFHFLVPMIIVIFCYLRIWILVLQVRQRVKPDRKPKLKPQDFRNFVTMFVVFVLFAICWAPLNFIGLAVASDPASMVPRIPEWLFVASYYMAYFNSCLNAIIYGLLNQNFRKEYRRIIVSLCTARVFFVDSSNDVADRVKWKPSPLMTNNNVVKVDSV", "experiment": "Agonist activity at human MT1 receptor expressed in HEK293 cells at 1 mM after 24 hrs by Fluo-8 dye-based calcium assay relative to control", "type": "functional, cell-based", "procedure,_shortened": "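Fluo-8 calcium assay in HEK293 cells stably expressing human MT1 or MT2, seeded 4×10^4/well and incubated 24 h. Compounds tested at 1.00 mM, agomelatine positive control at 3.33 µM; fluorescence at ex 485/em 525 nm. Agonism expressed as mean ± SD, n = 3.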"}, "Mus musculus [2]": {"system": "Mus musculus", "experiment": "Increase in norepinephrine level in Kunming mouse striatum at 40 mg/kg, po treated for 7 days by HPLC-ECD analysis", "type": "functional, organism-based", "procedure,_shortened": "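Male Kunming mice (18–20 g) given vehicle or 40 mg/kg for 7 days, then killed by cervical dislocation. Frontal cortex, hippocampus, striatum, hypothalamus and thalamus dissected on ice, homogenized in ice-cold 0.2 M perchloric acid with 0.1 mM EDTA, centrifuged 15,000 rpm, 20 min, 4 °C. Supernatant analysed by HPLC-ECD at +0.50 V; phosphate/octanesulfonate mobile phase pH 3.0 with 12% methanol. Levels in ng/g, mean ± SEM.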"}, "Mus musculus [3]": {"system": "Mus musculus", "experiment": "Decrease in dopamine level in Kunming mouse hypothalamus at 40 mg/kg, po treated for 7 days by HPLC-ECD analysis", "type": "functional, organism-based", "procedure,_shortened": "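Male Kunming mice received vehicle or 40 mg/kg for 7 days, then were killed by cervical dislocation and the brain regions dissected on ice. Tissue was homogenized in ice-cold 0.2 M perchloric acid with 0.1 mM EDTA and centrifuged at 15,000 rpm, 20 min, 4 °C. Supernatant was analyzed by HPLC-ECD (+0.50 V; phosphate/octanesulfonate mobile phase, pH 3.0). Results in ng/g, mean ± SEM.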"}, "[4]": {"experiment": "Toxicity in po dosed Sprague-Dawley rat measured continuously for first 4 hrs followed by measured every hour for next 24 hrs and at 6 hrs intervals for following 48 hrs post dose", "type": "organism-based", "settings": "in vivo", "procedure,_shortened": "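Followed OECD 425 in adult SD rats (180–220 g), three groups of six. Vehicle control received 0.5% CMC-Na orally; separate male and female groups received 2000 mg/kg orally. Endpoints observed: behaviour, breathing, cutaneous effects, sensory nervous system responses, gastrointestinal effects and deaths.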"}, "[5]": {"experiment": "(§1) Drug metabolism in Sprague-Dawley rat plasma assessed as (2S,3S,4S,5R,6S)-6-(5'-allyl-5-(1-hydroxyallyl)-2'-((2S,3R,4S,5S,6R)-3,4,5-trihydroxy-6-(hydroxymethyl)tetrahydro-2H-pyran-2-yloxy)biphenyl-2-yloxy)-3,4,5-trihydroxytetrahydro-2H-pyran-2-carboxylic acid formation at 100 mg/kg, po by UPLC-IT-TOF-MS analysis", "type": "ADME, organism-based", "settings": "in vivo", "procedure,_shortened": "(§2)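 Rats (n = 6) housed in metabolic cages received 100.0 mg/kg orally; controls received 0.5% CMC-Na. Plasma, urine and faeces were collected and analyzed by LC-IT-TOF-MS on a C18 column at 30 °C. Gradient 5–100% acetonitrile with 0.05% formic acid over 18 min at 0.2 mL/min; positive and negative ion MS/MS.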"}, "[6]": {"experiment": "as §1, with “urine” for “plasma”", "type": "ADME, organism-based", "settings": "in vivo", "procedure,_shortened": "(§3)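 Male/unspecified SD rats (n = 6) housed individually in metabolic cages, dosed orally at 100.0 mg/kg; controls given 0.5% CMC-Na orally. Plasma, urine and faeces collected. LC-IT-TOF-MS on C18 column at 30 °C, formic acid (0.05%) water/acetonitrile gradient 5–100% B over 18 min, 0.2 mL/min; positive and negative ion modes with automatic MS/MS.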"}, "[7]": {"experiment": "as §1, with “feces” for “plasma”", "type": "ADME, organism-based", "settings": "in vivo", "procedure,_shortened": "as §2"}, "[8]": {"experiment": "Drug metabolism in Sprague-Dawley rat plasma assessed as (2S,3S,4S,5R,6S)-3,4,5-trihydroxy-6-(5-(1-hydroxyallyl)-5'-(2-hydroxypropyl)-2'-methoxybiphenyl-2-yloxy)tetrahydro-2H-pyran-2-carboxylic acid formation at 100 mg/kg, po by UPLC-IT-TOF-MS analysis", "type": "ADME, organism-based", "settings": "in vivo", "procedure,_shortened": "as §2"}, "[9]": {"experiment": "Drug metabolism in Sprague-Dawley rat urine assessed as (2S,3S,4S,5R,6S)-3,4,5-trihydroxy-6-(5-(1-hydroxyallyl)-5'-(2-hydroxypropyl)-2'-methoxybiphenyl-2-yloxy)tetrahydro-2H-pyran-2-carboxylic acid formation at 100 mg/kg, po by UPLC-IT-TOF-MS analysis", "type": "ADME, organism-based", "settings": "in vivo", "procedure,_shortened": "as §3"}, "[10]": {"experiment": "Drug metabolism in Sprague-Dawley rat plasma assessed as (2S,3R,4S,5S,6R)-2-(5'-allyl-2'-hydroxy-5-(1-hydroxyallyl)biphenyl-2-yloxy)-6-(hydroxymethyl)tetrahydro-2H-pyran-3,4,5-triol formation at 100 mg/kg, po by UPLC-IT-TOF-MS analysis", "type": "ADME, organism-based", "settings": "in vivo", "procedure,_shortened": "as §2"}, "[11]": {"experiment": "Drug metabolism in Sprague-Dawley rat feces assessed as 5-allyl-5'-(1-hydroxyallyl)-2'-((2S,3R,4S,5S,6R)-3,4,5-trihydroxy-6-(hydroxymethyl)tetrahydro-2H-pyran-2-yloxy)biphenyl-2-yl hydrogen sulfate formation at 100 mg/kg, po by UPLC-IT-TOF-MS analysis", "type": "ADME, organism-based", "settings": "in vivo", "procedure,_shortened": "as §2"}, "[12]": {"experiment": "Drug metabolism in Sprague-Dawley rat urine assessed as 2S,3S,4S,5R,6S)-6-(5,5'-diallyl-2'-((2S,3R,4S,5S,6R)-3,4,5-trihydroxy-6-(hydroxymethyl)tetrahydro-2H-pyran-2-yloxy)biphenyl-2-yloxy)-3,4,5-trihydroxytetrahydro-2H-pyran-2-carboxylic acid formation at 100 mg/kg, po by UPLC-IT-TOF-MS analysis", "type": "ADME, organism-based", "settings": "in vivo", "procedure,_shortened": "as §3"}, "[13]": {"experiment": "Drug metabolism in Sprague-Dawley rat feces assessed as 2S,3S,4S,5R,6S)-6-(5,5'-diallyl-2'-((2S,3R,4S,5S,6R)-3,4,5-trihydroxy-6-(hydroxymethyl)tetrahydro-2H-pyran-2-yloxy)biphenyl-2-yloxy)-3,4,5-trihydroxytetrahydro-2H-pyran-2-carboxylic acid formation at 100 mg/kg, po by UPLC-IT-TOF-MS analysis", "type": "ADME, organism-based", "settings": "in vivo", "procedure,_shortened": "as §2"}, "[14]": {"experiment": "Drug metabolism in Sprague-Dawley rat urine assessed as (2R,2'R,3S,3'S,4S,4'S,5R,5'R,6S,6'S)-6,6'-(5,5'-diallylbiphenyl-2,2'-diyl)bis(oxy)bis(2-(hydroxymethyl)tetrahydro-2H-pyran-3,4,5-triol) formation at 100 mg/kg, po by UPLC-IT-TOF-MS analysis", "type": "ADME, organism-based", "settings": "in vivo", "procedure,_shortened": "as §3"}, "[15]": {"experiment": "Drug metabolism in Sprague-Dawley rat feces assessed as (2S,3R,4S,5S,6R)-2-(5,5'-diallyl-2'-methoxybiphenyl-2-yloxy)-6-(hydroxymethyl)tetrahydro-2H-pyran-3,4,5-triol formation at 100 mg/kg, po by UPLC-IT-TOF-MS analysis", "type": "ADME, organism-based", "settings": "in vivo", "procedure,_shortened": "as §2"}, "[16]": {"experiment": "Drug metabolism in Sprague-Dawley rat urine assessed as 5,5'-diallyl-2'-hydroxybiphenyl-2-yl hydrogen sulfate formation at 100 mg/kg, po by UPLC-IT-TOF-MS analysis", "type": "ADME, organism-based", "settings": "in vivo", "procedure,_shortened": "as §3"}, "[17]": {"experiment": "Drug metabolism in Sprague-Dawley rat urine assessed as (2S,3S,4S,5R,6S)-6-(5,5'-diallyl-2'-methoxybiphenyl-2-yloxy)-3,4,5-trihydroxytetrahydro-2H-pyran-2-carboxylic acid formation at 100 mg/kg, po by UPLC-IT-TOF-MS analysis", "type": "ADME, organism-based", "settings": "in vivo", "procedure,_shortened": "as §3"}, "[18]": {"experiment": "Drug metabolism in Sprague-Dawley rat plasma assessed as 5,5'-diallylbiphenyl-2,2'-diol formation at 100 mg/kg, po by UPLC-IT-TOF-MS analysis", "type": "ADME, organism-based", "settings": "in vivo", "procedure,_shortened": "as §3"}},
  "note": "Calls of active or inactive are those of the source. No cut-off for these calls is given here.",
  "data": [
    {"smiles": "C=CCc1ccc(O)c(-c2cc(CC=C)ccc2O[C@@H]2O[C@H](CO)[C@@H](O)[C@H](O)[C@H]2O)c1", "values": [
      {"measurement": "Activity", "setting": "[1]", "value": 108, "unit": "%"},
      {"measurement": "Activity", "setting": "Mus musculus [2]", "value": "Active"},
      {"measurement": "Activity", "setting": "Mus musculus [3]", "value": "Active"},
      {"measurement": "LD50 at 76 h", "setting": "[4]", "value": "> 2000", "unit": "mg/kg"},
      {"measurement": "Drug metabolism", "setting": "[5]", "value": "Metabolite_Notdetected"},
      {"measurement": "Drug metabolism", "setting": "[6]", "value": "Metabolite_Detected"},
      {"measurement": "Drug metabolism", "setting": "[7]", "value": "Metabolite_Detected"},
      {"measurement": "Drug metabolism", "setting": "[8]", "value": "Metabolite_Notdetected"},
      {"measurement": "Drug metabolism", "setting": "[9]", "value": "Metabolite_Detected"},
      {"measurement": "Drug metabolism", "setting": "[10]", "value": "Metabolite_Notdetected"},
      {"measurement": "Drug metabolism", "setting": "[11]", "value": "Metabolite_Detected"},
      {"measurement": "Drug metabolism", "setting": "[12]", "value": "Metabolite_Detected"},
      {"measurement": "Drug metabolism", "setting": "[13]", "value": "Metabolite_Detected"},
      {"measurement": "Drug metabolism", "setting": "[14]", "value": "Metabolite_Detected"},
      {"measurement": "Drug metabolism", "setting": "[15]", "value": "Metabolite_Detected"},
      {"measurement": "Drug metabolism", "setting": "[16]", "value": "Metabolite_Notdetected"},
      {"measurement": "Drug metabolism", "setting": "[17]", "value": "Metabolite_Detected"},
      {"measurement": "Drug metabolism", "setting": "[18]", "value": "Metabolite_Notdetected"}
    ]}
  ]
}
